Published values of several laboratories.
Lines come from different studies, so protocols differ.
Target: Casein kinase I isoform epsilon (CSNK1E, Homo sapiens, UniProt P49674)

With `O=c1nc(-c2ccccn2)sc2ccccc12` the remaining binding was 88% (binding; competition with immobilised ligand; 1 µM).
For `N[C@@H]1CCN(c2nccc(-c3cnn4ncccc34)n2)C1`, the remaining binding was 31% (binding; 1 µM).
For `Cc1cnc(Nc2ccc(C(=O)N3CCC(N4CCCC4)CC3)cc2)nc1-c1cc2ccccc2s1`, the remaining binding was 100% (binding; competition with immobilised ligand; 1 µM).
For `c1cnn2ncc(-c3ccnc(N4CCC45COC5)n3)c2c1`, the remaining binding was 53% (binding; 1 µM).
`C=CC(=O)N1CCC(C(=O)NCC(=O)N2CCN(c3nc(-c4cnc(N)nc4C(F)F)nc(N4CCOCC4)n3)CC2)CC1` has a remaining binding of 87% (binding; competition with immobilised ligand; 1 µM).
With `C[C@@H]1CCN(c2nccc(-c3cnn4ncccc34)n2)C1` the remaining binding was 86% (binding; 1 µM).
The remaining binding of `C[C@@H](c1ccc(-n2cnc3c(N)ncnc32)cc1)N1CCc2nn(C)c(Cc3ccccc3)c2C1=O` is reported as 83% (binding; competition with immobilised ligand; 0.1 µM).
With `Cc1c(NC(=O)c2cc(C(N)=O)nc3cc(F)ccc23)c(C(F)(F)F)nn1Cc1ccc(C(C)(C)C)cc1` the remaining binding was 91% (cell-free assay; competition with immobilised ligand; 1 µM).
`O=C(NCCCN1CCOCC1)c1ccc(Nc2ncc(Cl)c(-c3ccc(Cl)s3)n2)cc1` gave a remaining binding of 100% (binding; competition with immobilised ligand; 1 µM).
The remaining binding of `CN(C)c1ncc(F)c(-c2cnn3ncccc23)n1` is reported as 100% (binding; 1 µM).
`O=C(Nc1c[nH]nc1C(=O)NC1CCNCC1)c1cc(F)cc(F)c1` has a remaining binding of 73% (binding; competition with immobilised ligand; 1 µM).
With `CC(=O)N1CCC(c2ccc(C(=O)NC(=N)N)cc2C(F)(F)F)CC1` the remaining binding was 100% (cell-free assay; competition with immobilised ligand; 1 µM).
`COc1ccnn2ncc(-c3ccnc(N(C)C)n3)c12` has a remaining binding of 75% (binding; 1 µM).
The remaining binding of `CN(c1ccnc(CNc2nc(Nc3ccc4c(c3)CC(=O)N4)ncc2C(F)(F)F)n1)S(C)(=O)=O` is reported as 100% (cell-free assay; competition with immobilised ligand; 1 µM).
For `COc1cnc(Nc2cccc(S(N)(=O)=O)c2)nc1N1CCN(c2ccccc2)C(=O)C1`, the remaining binding was 100% (binding; competition with immobilised ligand; 1 µM).
`CN(CCCC(F)(F)F)c1nccc(-c2cnn3ncccc23)n1` gave a remaining binding of 100% (binding; 1 µM).
`c1cncc(-c2cccc(Nc3nccc(NC4CCCCC4)n3)c2)c1` gave a remaining binding of 11% (binding; competition with immobilised ligand; 10 µM).
With `CNCc1ccccc1-c1csc([C@@H](C)Nc2nc(C)nc3cc(OC)c(OC)cc23)c1` the remaining binding was 99% (cell-free assay; competition with immobilised ligand; 1 µM).
`O=C(NCCCN1CCOCC1)c1ccc(Nc2nccc(-c3cc4ccccc4s3)n2)cc1` gave a remaining binding of 100% (binding; competition with immobilised ligand; 1 µM).
For `Nc1ncc2c(n1)-c1c([nH]c3ccc(C#CC4CC4)cc13)CCCC2`, the remaining binding was 100% (binding; competition with immobilised ligand; 1 µM).
For `O=C1NC(c2ccccn2)Sc2ccccc21` (stereo not shown), the remaining binding was 98% (cell-free assay; competition with immobilised ligand; 1 µM).
The remaining binding of `COc1cnc(Nc2cccc(S(N)(=O)=O)c2)nc1N1CCN(c2ccccc2)CC1` is reported as 100% (binding; competition with immobilised ligand; 1 µM).
